Columns and labels:
Calf thymus DNA [1] = test: DNA binding affinity constant for calf-thymus DNA at pH 5; assay type: nucleic-acid assay; conditions: Bos taurus
Method in brief: (§1)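 Calf thymus DNA (4 µg/mL) at 25 °C, with drug at 10^-5 M, titrated with microliter portions of ethidium bromide (100 µg/mL stock in buffer). Fluorescence excitation was 546 nm and emission 590 nm. Apparent affinity constant (Kap) was derived from Scatchard plots of the competition.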

Calf thymus DNA [2] = test: DNA binding affinity constant for calf-thymus DNA at pH 6; assay type: nucleic-acid assay; conditions: Bos taurus; method in brief: as §1
Calf thymus DNA [3] = test: DNA binding affinity constant in calf-thymus DNA at pH 7.4; assay type: nucleic-acid assay; conditions: Bos taurus; method in brief: as §1
[4] = Acid dissociation constant (pKa) measured by UV spectroscopy
L1210 [5] = test: The compound was tested for maximum tolerated dose (MTD) against L1210 cells in […] mice; assay type: functional, Mus musculus
Method in brief: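 Acute toxicity in mice by the usual procedure. MTD is the highest dose that can be given without any animal death.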

L1210 [6] = test: The compound was tested for optimum dose fraction of MTD against L1210 cells in […] mice; assay type: functional, Mus musculus
Method in brief: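 L1210 leukaemia, 10^5 cells ip into DBA2 mice. Single ip dose of the acetate salt 24 h later, with 20–30 mice per group. Dose is expressed as a fraction of the MTD, where the MTD (highest dose causing no deaths) is taken as unity.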

Mus musculus = organism: Mus musculus; test: The mean survival time of treated animals (T) was compared to that of control animals(C) calculated as % T/C = (treated survival/control) x 100; assay type: functional
Method in brief: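 DBA2 mice, 20–30 per group, given 10^5 L1210 cells ip. 24 h later one ip injection of drug (acetate salt, water-soluble); controls get solvent alone. Deaths recorded daily and survivors past 45 days counted as cured. T/C = mean survival treated/control ×100, with significance by Student's t test.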

| SMILES | K app (Calf thymus DNA [1]) | K app (Calf thymus DNA [2]) | pKa [4] | K app (Calf thymus DNA [3]) | MTD (L1210 [5]) | OD (L1210 [6]) | T/C (Mus musculus) |
| --- | --- | --- | --- | --- | --- | --- | --- |
| COc1ccc2[nH]c3ccc4cc[n+](CCO)cc4c3c2c1.[I-] | – | – | – | 110000 M⁻¹ | 100 mg/kg | 0.5 | 116% |
| C[n+]1ccc2ccc3[nH]c4ccc(O)cc4c3c2c1.[I-] | – | – | – | 180000 M⁻¹ | 25 mg/kg | 1 | – |
| C[n+]1ccc2c(ccc3[nH]c4ccc(O)cc4c32)c1.[I-] | – | – | – | 67000 M⁻¹ | 50 mg/kg | 0.5 | – |
| COc1ccc2c(c1)c1c3c[n+](C)ccc3ccc1n2C.[I-] | – | – | – | 695000 M⁻¹ | 25 mg/kg | 0.7 | 122% |
| COc1ccc2[nH]c3ccc4cc[n+](CCN5CCCCC5)cc4c3c2c1.[Cl-] | – | – | – | 120000 M⁻¹ | 10 mg/kg | 1 | – |
| COc1ccc2[nH]c3ccc4c[n+](C)ccc4c3c2c1.[I-] | – | – | – | 200000 M⁻¹ | 50 mg/kg | 0.5 | – |
| C[n+]1cccc2c3c(ccc21)[nH]c1ccccc13.[I-] | – | – | – | 60000 M⁻¹ | 50 mg/kg | 0.5 | – |
| COc1ccc2c(c1)c1c3cc[n+](C)cc3ccc1n2C.[I-] | – | – | – | 310000 M⁻¹ | 150 mg/kg | 0.5 | 115% |
| COc1ccc2c(c1)c1c3c[n+](CCN4CCCCC4)ccc3ccc1n2C.[Cl-] | – | – | – | 300000 M⁻¹ | 10 mg/kg | 0.5 | – |
| COc1ccc2[nH]c3ccc4cc[n+](C)cc4c3c2c1.[I-] | – | – | – | 290000 M⁻¹ | 50 mg/kg | 0.5 | – |

The next lines start with results.

| K app (Calf thymus DNA [1]) | K app (Calf thymus DNA [2]) | pKa [4] | SMILES | K app (Calf thymus DNA [3]) | MTD (L1210 [5]) | OD (L1210 [6]) | T/C (Mus musculus) |
| --- | --- | --- | --- | --- | --- | --- | --- |
| 100000 M⁻¹ | 32000 M⁻¹ | 5.25 | COc1ccc2[nH]c3ccc4cccnc4c3c2c1 | 18000 M⁻¹ | – | – | – |
| 240000 M⁻¹ | 82000 M⁻¹ | 6.75 | Oc1ccc2[nH]c3ccc4cnccc4c3c2c1 | 19000 M⁻¹ | – | – | – |
| 300000 M⁻¹ | 115000 M⁻¹ | 6.4 | Oc1ccc2[nH]c3ccc4ccncc4c3c2c1 | 42000 M⁻¹ | – | – | – |
| 120000 M⁻¹ | 40000 M⁻¹ | 5.6 | COc1ccc2[nH]c3ccc4ncccc4c3c2c1 | 16000 M⁻¹ | – | – | – |
| 150000 M⁻¹ | 110000 M⁻¹ | 6.4 | COc1ccc2[nH]c3ccc4cnccc4c3c2c1 | 77000 M⁻¹ | – | – | – |
| 530000 M⁻¹ | 250000 M⁻¹ | 5.9 | COc1ccc2c(c1)c1c3cnccc3ccc1n2C | 146000 M⁻¹ | – | – | – |
| 1.1e+06 M⁻¹ | 467000 M⁻¹ | 6.6 | COc1ccc2c(c1)c1c3ccncc3ccc1n2C | 123000 M⁻¹ | – | – | – |
| 170000 M⁻¹ | 44000 M⁻¹ | 5.75 | COc1ccc2[nH]c3ccc4ccncc4c3c2c1 | 35000 M⁻¹ | – | – | – |
| 157000 M⁻¹ | 37000 M⁻¹ | 5.35 | COc1ccc2c(c1)c1c3ncccc3ccc1n2C | 23000 M⁻¹ | – | – | – |
| 115000 M⁻¹ | 30000 M⁻¹ | 5.35 | Oc1ccc2[nH]c3ccc4cccnc4c3c2c1 | 16000 M⁻¹ | – | – | – |

— ChEMBL document CHEMBL1121362, “DNA intercalating compounds as potential antitumor agents. 1. Preparation and properties of 7H-pyridocarbazoles” (1980)
